GSTO1 counter: blocks human GSTO1 in RBBP9 counter-screen. recombinant GSTO1, activity-based probe fluorescence polarization. actives 1.1% (n = 300,000). P78417. inhibition, % at 5.96 µM;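 active = inhibition above the campaign mean inhibition plus 3 SD, cut at about 35% in these data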;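 note: 0% = GSTO1-1 with DMSO and 100% = wells lacking GSTO1-1 enzyme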
Target sequence (P78417 whole entry, looked up): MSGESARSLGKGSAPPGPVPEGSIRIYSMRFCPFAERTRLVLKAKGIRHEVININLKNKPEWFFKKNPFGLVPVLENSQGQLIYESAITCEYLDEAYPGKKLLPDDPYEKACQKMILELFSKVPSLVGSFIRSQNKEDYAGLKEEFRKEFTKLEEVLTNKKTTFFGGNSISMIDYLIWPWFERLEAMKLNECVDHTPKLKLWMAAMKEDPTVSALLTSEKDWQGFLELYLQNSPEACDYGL
UCH37 inh: inhibitors of human deubiquitinating enzyme UCH37; Q9Y5K5; purified proteasome/UCH37, Ub-AMC cleavage fluorescence; inhibition, % (concentration not given with the values); actives 0.33% (n = 330,000); AID 588478;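 active = mean inhibition over replicate wells above about 20%, limit read from the data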;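 note: 0% = compound-free wells with enzyme and 100% = wells lacking proteasome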
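Signal – fluorescence, ex 355 nm, em 460 nm · System – Proteasome-bound UCH37 · Input – 0.15 nM proteasome as dispensed · Timing – 30 min preincubation with enzyme, 25 min cleavage at room temperature · Read-out basis – percent inhibition of cleavage signal versus uninhibited and no-proteasome wells · Medium – Tris-HCl pH 7.4 with ATP-MgCl2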
Fh CTSL1 inh: counter-screen for PFM18AAP inhibitors: inhibitors of F. hepatica cathepsin L1; recombinant F. hepatica cathepsin L1, Z-Leu-Arg-MCA fluorescence; inhibition, % at 5.96 µM; actives 0.49% (n = 300,000); AID 1906;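 active = inhibition above the mean of all tested compounds plus 3 SD, set per screening campaign, cut at about 17% in these data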;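 note: 0% = plate median of test compound wells and 100% = 1 µM Z-Phe-Ala-diazomethylketone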
Apaf-1 inh: human Apaf-1 inhibition; AID 489030; inhibition, % at 20 µM; actives 0.71% (n = 330,000); reconstituted apoptosome caspase-3 activity, DEVD-Rh110 fluorescence; O14727; active = inhibition of at least 40% at 20 µM;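 note: plate controls were DMSO wells for no effect and DEVD-CHO caspase inhibitor wells for full effect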
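Material: cell-free apoptosome with Apaf-1, procaspase-3 and caspase-9; Buffer or medium: Hepes pH 7.5 with detergent and BSA; Reagent: cytochrome c trigger plus (Z-DEVD)2-Rh110 caspase-3 substrate; Times: compound with Apaf-1, dATP, procaspase-3 30 min, then 50 min reaction, room temperature; Technique: Rh110 fluorescence intensity.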
PAD4 inh: inhibitors of human PAD4; Q9UM07; recombinant PAD4, RCA probe fluorescence polarization; inhibition, % at 6.36 µM; actives 0.41% (n = 330,000); AID 485272;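 active = percent inhibition above a cutoff equal to the mean of all tested compounds plus 3 SD, cut at about 15% in these data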;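 note: 0% = PAD4 with RCA probe and DMSO and 100% = probe without PAD4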
PP5 primary: blocks human protein phosphatase 5 activity; P53041; purified PP5c, OMFP substrate fluorescence; inhibition, % at 6.7 µM; actives 0.18% (n = 320,000);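 active = inhibition above the campaign's mean inhibition across all tested compounds plus 3 SD, cut at about 9.5% in these data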;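 note: 0% = DMSO only and 100% = 100 µM cantharidin control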
Target sequence (P53041 whole entry, looked up): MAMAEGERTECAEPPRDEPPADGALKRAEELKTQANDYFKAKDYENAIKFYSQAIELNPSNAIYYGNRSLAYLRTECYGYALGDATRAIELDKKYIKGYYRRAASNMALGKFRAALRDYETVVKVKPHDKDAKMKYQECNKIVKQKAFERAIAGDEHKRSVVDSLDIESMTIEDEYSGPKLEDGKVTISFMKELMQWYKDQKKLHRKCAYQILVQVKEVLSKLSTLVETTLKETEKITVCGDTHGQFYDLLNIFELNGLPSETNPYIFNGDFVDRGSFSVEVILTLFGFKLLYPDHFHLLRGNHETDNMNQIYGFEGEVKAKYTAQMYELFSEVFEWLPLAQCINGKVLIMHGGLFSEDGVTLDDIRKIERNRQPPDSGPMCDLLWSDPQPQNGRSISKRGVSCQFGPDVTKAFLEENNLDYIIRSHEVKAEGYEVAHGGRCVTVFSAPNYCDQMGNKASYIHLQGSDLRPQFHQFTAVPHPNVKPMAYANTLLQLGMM
Apaf-1 inh conf2: Apaf-1 inhibition, single-dose confirmed. shares compounds with Apaf-1 inh. inhibition, % at 20 µM. actives 25% (n = 1,800). reconstituted apoptosome, caspase-3 DEVD-Rh110 fluorescence. AID 504614;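 active = mean inhibition of at least 40% at 20 µM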;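 note: plate controls were DMSO wells for no effect and DEVD-CHO caspase inhibitor control wells for full effect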
Rh110 interf inh: Rh110 signal interference in Apaf-1 inhibitor counter-screen. shares compounds with Apaf-1 inh. Rh110 fluorescence interference, quenched caspase reaction. 1,800 tested, under 10 active. AID 504615. activation (fluorescence interference), % at 20 µM;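 active = signal rise of 40% or more at 20 µM, treated as a fluorescence artifact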
Apaf1 inh interf: counter-screen for Apaf-1 inhibitors: fluorescence interference, dose response; AID 588538; fluorescence interference counterscreen, Apaf-1 assay format; 460 tested, under 10 active; IC50, µM; shares compounds with Apaf-1 inh; call rule not given here
Active calls of the source: *; nt = not tested or not shown. Only some compounds are listed: those with a hit (about 2% of all), similar ones and a draw of the others.

SMILES	GSTO1 counter	UCH37 inh	Fh CTSL1 inh	Apaf-1 inh	PAD4 inh	PP5 primary	Apaf-1 inh conf2	Rh110 interf inh	others
CN(CC(=O)Nc1ccc(Cl)cc1)C(=O)c1sccc1-c1ccccc1	nt	0	nt	46*	2	4	34	6
CCOC(=O)C(C(=O)OCC)c1cc(Br)c2noc3c2c1C(=O)c1ccccc1-3	30	1	2	89*	1	-1	74*	-7	Apaf1 inh interf=>100
CC(=NNc1ccc(Cl)cc1)c1ccncc1	nt	4	nt	nt	nt	nt	nt	nt
O=C(c1ccccc1)c1ccc2nc(-c3ccco3)c(-c3ccco3)nc2c1	60*	-117	3	41*	-14	-2	27	8
Cc1[nH]c2ccccc2c1SCC(=O)O	10	5	0	5	0	1	nt	nt
Clc1ccc2[nH]c3c(c2c1)CCc1cn[nH]c1-3	4	1	1	19	-2	3	nt	nt
O=C(NN=Cc1ccccc1)NC1CCCCC1	nt	6	nt	nt	nt	nt	nt	nt
COc1ccc(C(=O)/C=C/C(=O)N(CC(=O)NC2CCCCC2)CC2CCCO2)c(O)c1 (configuration not stated)	0	-2	-1	49*	2	-2	10	8
CN1/C(=C\C=C2/SC(=S)NC2=O)C(C)(C)c2ccccc21	-231	8	3	19	-156	0	nt	nt
Cc1ccccc1OCc1n(CC(=O)OC2CC(C)CCC2C(C)C)c2ccccc2[n+]1C (configuration not stated)	-6	5	-2	47*	4	2	48*	20	Apaf1 inh interf=>100
O=C1C=C(O)c2cccc3cccc1c23	7	nt	7	-6	0	0	nt	nt
O=C(c1cccnc1)N1CCN(C(=O)c2cccc(Cl)c2)CC1	3	2	1	-7	-1	-1	nt	nt
CC1(C)CC(=O)c2c(-c3cccnc3)n[nH]c2C1	-1	1	1	43*	-2	1	9	1
CCN(CC)C(=O)C(C)N(C#N)c1nc(NC(C)C)nc(NC(C)C)n1 (configuration not stated)	-7	2	-4	-3	1	0	nt	nt
COc1ccc2cc1Oc1ccc(cc1)C[C@H]1c3c(cc4c(c3Oc3cc5c(cc3OC)CCN(C)[C@@H]5C2)OCO4)CCN1C	6	0	0	49*	-4	-1	18	-6
Cc1ccc2nc(/C(C#N)=C\c3ccc(N4CCOCC4)o3)[nH]c2c1	-27	4	2	44*	-7	1	18	-28
NC1=NC[C@H](Cc2ccccc2)N1CCc1cc(C(F)(F)F)cc(C(F)(F)F)c1	4	2	-4	54*	-6	1	15	8
Cc1cccc(C)c1NC(=O)CSc1nc2ccccc2c(=O)[nH]1	-32	-1	-3	-19	2	2	nt	nt
CC(=NNC(=O)c1ccc(-c2ccccc2)cc1)c1cccc(O)c1	nt	-4	nt	nt	nt	nt	nt	nt
Cc1cccc(/C=N/NC(=O)C(C)Nc2cccc3ccccc23)n1 (configuration not stated)	3	nt	0	91*	3	0	20	10
COc1cccc(CNC(=O)COC(=O)C23CC4CC(CC(Cl)(C4)C2)C3)c1	nt	1	nt	4	-2	nt	nt	nt
COc1ccc(C=NNc2cc(C)nc(NS(=O)(=O)c3ccc(C)cc3)n2)cc1	nt	4	nt	nt	nt	nt	nt	nt
Cc1ccc(OCC(=O)NN=Cc2cccc3cccnc23)cc1	nt	2	nt	nt	nt	nt	nt	nt
CN1c2cccc3cccc(c23)N(C)C1(C)C	26	-320	-3	46*	-11	2	13	-4
COc1ccc(C=NNC(=O)c2cc(C)oc2C)cc1OC	nt	10	nt	nt	nt	nt	nt	nt
SMILES	GSTO1 counter	UCH37 inh	Fh CTSL1 inh	Apaf-1 inh	PAD4 inh	PP5 primary	Apaf-1 inh conf2	Rh110 interf inh	others
S=C(NCc1ccco1)Nc1ccc(Cl)c(Cl)c1	-6	3	0	-2	3	4	nt	nt
Cc1cccc(/C=N/Nc2cc(N3CCOCC3)nc(N3CCOCC3)n2)c1	9	nt	3	68*	-17	6	33	4
CCn1ncc(C=NN=C2CCC3C4CCc5cc(O)ccc5C4CCC23C)c1C (configuration not stated)	nt	3	nt	nt	nt	nt	nt	nt
COC(=O)C1=C(C)N(Cc2ccccc2)C(=NCc2ccc3c(c2)OCO3)N[C@H]1c1ccccc1	nt	2	nt	45*	-5	nt	19	22
CCCCOc1ccc(C(=O)NCC(=O)NCC(c2cccs2)N2CCOCC2)cc1 (configuration not stated)	nt	2	nt	41*	-6	1	42*	13	Apaf1 inh interf=>100
COC(=O)C1=C(C)N(Cc2ccccc2)C(=NCCc2cccnc2)N[C@H]1c1ccc(Br)cc1	nt	1	nt	51*	1	nt	11	0
O=C(NN=Cc1ccc2c(c1)OCO2)c1ccc(NC(=O)c2ccc(F)cc2)cc1	nt	-29	nt	nt	nt	nt	nt	nt
O=C1/C(=C\c2ccc(-c3ccccc3[N+](=O)[O-])o2)C(c2ccccc2)=NN1c1ccccc1	-1	9	-4	44*	-10	2	23	-9
NS(=O)(=O)c1ccc(Sc2nc3ccccc3s2)c([N+](=O)[O-])c1	-1	8	-7	-6	4	0	nt	nt
COC(=O)C1=C(C)N(Cc2ccccc2)C(=NCc2ccccc2)N[C@H]1c1cccc(C(F)(F)F)c1	nt	nt	nt	65*	1	nt	33	15
Clc1ccc(N=c2ssnc2Cl)nc1	19	17	8	55*	6	2	67*	3	Apaf1 inh interf=>100
CCN(CC)c1ccc(C=NN=C(c2ccccc2)c2ccccc2)c(O)c1	nt	7	nt	nt	nt	nt	nt	nt
COc1cc(N)c(Cc2nccc3cc(OC)c(OC)cc23)cc1OC	14	1	0	47*	-16	3	25	0
CCOc1cccc(C=NN=Cc2cccc(OCC)c2O)c1O	nt	10	nt	nt	nt	nt	nt	nt
O=C(O)c1ccccc1C=NNC(=S)NC1CCCCC1	nt	3	nt	nt	nt	nt	nt	nt
COc1ccc(OC)c(C=Nc2c(-c3ccc(O)c(OC)c3)nc3ccccn23)c1	nt	-5	nt	nt	nt	nt	nt	nt
ON=C(c1ccccc1)c1cc2cc(Br)cc(Br)c2o1	nt	-1	nt	nt	nt	nt	nt	nt
Cc1cc(C)cc(NC(=O)CCNS(=O)(=O)c2cc(Br)cnc2N)c1	4	1	1	-1	-3	2	nt	nt
Cc1ccccc1OCC(=O)NNC(=O)CCc1ccccc1	5	5	-19	10	-4	-1	nt	nt
CCOc1ccc(NS(=O)(=O)c2cc(C(=O)NCCCN3CCOCC3)ccc2C)cc1	nt	3	nt	65*	3	6	34	7
COc1ccc(NC(=S)NN=Cc2cccn2Cc2ccc(F)cc2Cl)cc1	nt	-1	nt	nt	nt	nt	nt	nt
